Data as given in paper PMC3085951 (Journal of controlled release : official journal of the …, 2011).
Peptide text beside a SMILES is read from it.

Target: MT1-160p (Homo sapiens, UniProt P50281)
Assay: Phage ELISA, apparent Kd of phage-displayed peptide with MT1-160p
Assay type: binding
Procedure, shortened: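 MT1-160p (MT1-MMP residues 160–174) coated at 100 µg/ml in carbonate buffer pH 9.6, 4°C overnight, then blocked with 1% BSA/PBS. Selected phages bound 2 h at 37°C, then PBST washes. Mouse anti-M13 (1:1000) 1 h at 37°C, then HRP goat anti-mouse (1:2500). TMB 30 min at 37°C in the dark, stopped with 2 M H2SO4, A450. Coated wells without phage served as blanks.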

## CC(C)C[C@H](NC(=O)[C@H](Cc1ccccc1)NC(=O)[C@@H](NC(=O)[C@H](CCCCN)NC(=O)[C@@H](NC(=O)[C@H](CC(N)=O)NC(=O)[C@H](Cc1c[nH]cn1)NC(=O)[C@H](CC(C)C)NC(=O)[C@H](Cc1c[nH]cn1)NC(=O)[C@H](CCCCN)NC(=O)[C@H](Cc1c[nH]c2ccccc12)NC(=O)[C@@H](N)Cc1c[nH]cn1)[C@@H](C)O)[C@@H](C)O)C(=O)O [MT1-AF7p] (H-HWKHLHNTKTFL-OH)
  Kd: 75 pM
